The source of these data is publication PMC4203308 (Biomacromolecules, 2013).

Converted amounts (≈) assume the structure as drawn. “And” between values parts separate entries of the source, which are not always exact repeats. Equal entries are not always repeated. Where no end group is shown, it is not given here. A value given as a limit tells only on which side of the number the result lay.

For one series, the system named is S. Epidermidis (35984). Nature of the series: microbe, parasite or virus in culture. It counts as cell-based. The note with it: for Antimicrobial activity (MIC): 35984, 20 h.
Another series deals with S. aureus (29213). Kind of series: microbe, parasite or virus in culture. Type of series: cell-based, Staphylococcus aureus. The note with it: for Antimicrobial activity (MIC): 29213, 20 h.
The subject of a further series is S aureus (25923). Kind of series: microbe, parasite or virus in culture. Type of series: cell-based, Staphylococcus aureus. The note with it: for Antimicrobial activity (MIC): 25923, 20 h.
The nature of series [1]: in vitro. The note with it: human. Type of series: cell-based.
The next series in a line: Peptide aggregation. Type of series: physicochemical.
The test system of series [2] is Staphylococcus aureus (ATCC 25923). Kind of series: Co-culture of bacteria and mammalian cells: effect on bacteria. It counts as cell-based. The note with it: A549 monolayer + S. aureus (25923), 20 µM peptide, 6 hours.
Series [3] can be described thus: in vitro. It counts as in vitro ADME.
The subject of series [4] is human lung carcinoma A549 cells. Kind of series: Kinetics of peptide-induced cell membrane damage, LIVE/DEAD kit. Type of series: cell-based. The note with it: LIVE/DEAD dye staining, 120 minutes of incubation. The procedure, abridged:
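A549 cells (freshly trypsinized) seeded at 2 × 10⁴ cells/well in collagen-coated glass chambers, grown overnight in F12K/10% FBS at 37 °C, 5% CO₂. Cells were PBS-washed three times and stained with LIVE/DEAD for 15 min. Test compound was added at a final 10 µM, and confocal images were taken over time (ex 488 nm; em 505–530 nm live, 560 nm dead). Membrane integrity was taken as % green of total green+red pixels.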

The mark [5] stands for this setting: Staphylococcus aureus, 20 h, read-out: Antimicrobial activity (MIC).

Regarding `CC1(C)S[C@@H]2[C@H](NC(=O)Cc3ccccc3)C(=O)N2[C@H]1C(=O)O` [Penicillin G], the MIC is 4 µg/mL (≈ 12 µM) in the series with S. Epidermidis (35984) (Staphylococcus epidermidis, 20 h, read-out: Antimicrobial activity (MIC)); 16 µg/mL (≈ 47.8 µM) in the series on S. aureus (29213) (setting [5]); 1 µg/mL (≈ 2.99 µM) in the series with S aureus (25923) (setting [5]).

In the case of FLGALFKALSKLL [PTP-7], half-maximal inhibition in the series “in vitro [1]” (IC50 at 2 h) required 9 µM. Besides, the “Antimicrobial activity (MIC)” value with S. Epidermidis (35984) was determined as 8 µg/mL; in the series on S. aureus (29213) it was 8 µg/mL; in the series with S aureus (25923), 4 µg/mL.

Consider FLGALFRALSRLL [CL-1], for which the “Size of peptide aggregates (Nanosizer)” value in “Peptide aggregation” (PBS pH 7.4, 37 °C, long (> 4–6 hours / overnight) incubation, Zeta nanosizer) was > 2.0 µm and 2.5 µm. Besides, in “Peptide aggregation” (acidic pH, even very high peptide concentrations and long incubation), the “Aggregate formation at acidic pH (in words)” value is listed as “unable to form aggregates at acidic pH”. For the same molecule, in “Peptide aggregation” (after overnight incubation, PBS pH 7.4, DLS and congo red), the “Fraction of peptide in solution existing as aggregates” value was 90–95% and ~95%. The “Time for aggregates to dissolve completely at pH 5.5” value in the series “Peptide aggregation” (solution pH adjusted from physiological pH to pH=5.5 with HCl) is below 30 minutes. Further, the “Effect on S. aureus in co-culture (in words)” value in series [2] was “only S. aureus were selectively killed”. The “estimated half-life in human sera” value in the series “in vitro [3]” was 8 to 9 h. Also, in the series “in vitro [3]” (human, serum), the fraction remaining at 5 h, 10 µM was above 95%. Further, the “Antimicrobial activity (MIC)” value in the series on S. Epidermidis (35984) was found to be 4 µg/mL; in the series on S. aureus (29213) it was 8 µg/mL; in the series with S aureus (25923), 8 µg/mL. Further, the Cell lysis reached in series [4] was below 100%.

What is called IC50 is the point on the concentration scale where inhibition reaches its midpoint. A low value points to greater potency. Broadly, the amount remaining is the share of the starting amount still present when the sample was taken. A low value points to a greater loss.
